Laboratory results published in ChEMBL document CHEMBL4325922, “Restoring Let-7 microRNA Biogenesis Using a Small-Molecule Inhibitor of the Protein-RNA Interaction” (ACS Med Chem Lett, 2018).
Activity calls are given as the source filed them. The calls are words filed in the database; no cut-off is given here.

Experiments:
[1] = molecular target: T1, Protein lin-28 homolog A (Homo sapiens) (UniProt Q9H9Z2); test: Binding affinity to recombinant human N-terminal His6-tagged Lin28a cold shock domain expressed in Escherichia coli Rosetta2 (DE3) pLysS at 0.625 to 10 uM by surface plasmon resonance analysis
T1 sequence (whole entry): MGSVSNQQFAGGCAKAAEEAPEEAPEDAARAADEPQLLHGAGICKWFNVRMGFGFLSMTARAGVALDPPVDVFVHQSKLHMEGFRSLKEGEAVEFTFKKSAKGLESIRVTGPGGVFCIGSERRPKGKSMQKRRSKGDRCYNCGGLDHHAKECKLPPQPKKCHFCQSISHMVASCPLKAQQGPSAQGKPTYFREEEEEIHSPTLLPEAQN

[2] = molecular target: T1, Protein lin-28 homolog A (Homo sapiens); test: Binding affinity to recombinant human N-terminal His6-tagged Lin28a zinc knuckle domain expressed in Escherichia coli Rosetta2 (DE3) pLysS at 0.625 to 10 uM by surface plasmon resonance analysis
[3] = molecular target: T1, Protein lin-28 homolog A (Homo sapiens); test: Inhibition of biotinylated-preE-let-7g binding to Lin28a in human JAR cells by pull down assay; assay type: cell-based
Summary of the method: (§1)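 5′-Biotinylated preE-let-7g is immobilized on streptavidin beads and incubated with proteome from JAR human choriocarcinoma cells, which express Lin28a and Lin28b. Test compound is present during binding, and target engagement is judged by the proteins pulled down.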

[4] = molecular target: Heterogeneous nuclear ribonucleoprotein A1 (Homo sapiens) (UniProt P09651); test: Inhibition of biotinylated-preE-let-7g binding to hnRNPA1 in human JAR cells by pull down assay; assay type: cell-based; summary of the method: as §1
[5] = molecular target: T2, Protein lin-28 homolog A/B (Homo sapiens) (UniProt Q6ZN17+Q9H9Z2); test: Inhibition of Lin28a/Lin28b in human JAR cells assessed as increase in mature let-7a level after 20 hrs by TRIzol dye based qRT-PCR analysis; assay type: cell-based
Summary of the method: (§2)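 JAR cells (express Lin28a and Lin28b) exposed to compound for 20 h; miRNA levels quantified with U6 snRNA as endogenous control; three or more biological replicates, standard deviation, paired two-tailed t test.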

[6] = molecular target: T2, Protein lin-28 homolog A/B (Homo sapiens); test: Inhibition of Lin28a/Lin28b in human JAR cells assessed as increase in mature let-7b level after 20 hrs by TRIzol dye based qRT-PCR analysis; assay type: cell-based; summary of the method: as §2
[7] = molecular target: T2, Protein lin-28 homolog A/B (Homo sapiens); test: Inhibition of Lin28a/Lin28b in human JAR cells assessed as increase in mature let-7d level after 20 hrs by TRIzol dye based qRT-PCR analysis; assay type: cell-based; summary of the method: as §2
[8] = molecular target: T2, Protein lin-28 homolog A/B (Homo sapiens); test: Inhibition of Lin28a/Lin28b in human JAR cells assessed as increase in mature let-7g level after 20 hrs by TRIzol dye based qRT-PCR analysis; assay type: cell-based; summary of the method: as §2
[9] = tested on: JAR; test: Effect on miR-98 level in human JAR cells at 5 to 10 uM after 20 hrs by TRIzol dye based qRT-PCR analysis; assay type: functional, cell-based; summary of the method: as §2
[10] = tested on: JAR; test: Increase in mature let-7d level in Lin28a/b knockdown human JAR cells at 10 uM after 20 hrs by qRT-PCR analysis; assay type: functional, cell-based
Summary of the method: (§3)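 Lin28 knocked-down JAR cells treated for 20 h; let-7 levels measured against U6 snRNA endogenous control; 2 biological replicates.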

[11] = tested on: JAR; test: Increase in mature let-7g level in Lin28a/b knockdown human JAR cells at 10 uM after 20 hrs by qRT-PCR analysis; assay type: functional, cell-based; summary of the method: as §3
[12] = molecular target: T1, Protein lin-28 homolog A (Homo sapiens); test: Inhibition of Lin28a in human PA1 cells assessed as increase in mature let-7d level at 10 uM after 20 hrs by TRIzol dye based qRT-PCR analysis; assay type: cell-based
Summary of the method: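 PA-1 ovarian teratocarcinoma cells (express Lin28a) treated for 20 h; let-7 quantified relative to U6 snRNA; 4 biological replicates, standard deviation, paired two-tailed t test.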

[13] = tested on: PA-1; test: Increase in mature let-7g level in Lin28a CRISPR-Cas9 knockout human PA1 cells at 10 uM after 20 hrs by qRT-PCR analysis; assay type: functional, cell-based
Summary of the method: (§4)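 PA-1 cells with Lin28a fully knocked out by CRISPR/Cas9 editing (clonal lines) treated for 20 h; let-7 levels normalized to U6 snRNA; 2 technical replicates.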

[14] = tested on: PA-1; test: Increase in mature let-7i level in Lin28a CRISPR-Cas9 knockout human PA1 cells at 10 uM after 20 hrs by qRT-PCR analysis; assay type: functional, cell-based; summary of the method: as §4
[15] = molecular target: T2, Protein lin-28 homolog A/B (Homo sapiens); test: Inhibition of Lin28a/Lin28b in human JAR cells assessed as reduction in HMGA2 expression at 5 to 10 uM after 24 hrs by Western blot analysis; assay type: cell-based
Summary of the method: (§5)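 Endogenous let-7 target proteins (HMGA2, IMP1, Ras, Lin28a) detected by Western blot in JAR or PA-1 cells after 24 h compound treatment.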

[16] = molecular target: T2, Protein lin-28 homolog A/B (Homo sapiens); test: Inhibition of Lin28a/Lin28b in human JAR cells assessed as reduction in IMP1 expression at 5 to 10 uM after 24 hrs by Western blot analysis; assay type: cell-based; summary of the method: as §5
[17] = molecular target: T2, Protein lin-28 homolog A/B (Homo sapiens); test: Inhibition of Lin28a/Lin28b in human JAR cells assessed as reduction in Ras expression at 5 to 10 uM after 24 hrs by Western blot analysis; assay type: cell-based; summary of the method: as §5
[18] = molecular target: T2, Protein lin-28 homolog A/B (Homo sapiens); test: Inhibition of Lin28a/Lin28b in human JAR cells assessed as reduction in Lin28a expression at 5 to 10 uM after 24 hrs by Western blot analysis; assay type: cell-based; summary of the method: as §5
[19] = molecular target: T1, Protein lin-28 homolog A (Homo sapiens); test: Inhibition of Lin28a in human PA1 cells assessed as reduction in HMGA2 expression at 10 uM after 24 hrs by Western blot analysis; assay type: cell-based; summary of the method: as §5
[20] = molecular target: T1, Protein lin-28 homolog A (Homo sapiens); test: Inhibition of Lin28a in human PA1 cells assessed as reduction in IMP1 expression at 10 uM after 24 hrs by Western blot analysis; assay type: cell-based; summary of the method: as §5
[21] = molecular target: T1, Protein lin-28 homolog A (Homo sapiens); test: Inhibition of Lin28a in human PA1 cells assessed as reduction in Lin28 expression at 10 uM after 24 hrs by Western blot analysis; assay type: cell-based; summary of the method: as §5
[22] = molecular target: T2, Protein lin-28 homolog A/B (Homo sapiens); test: Inhibition of Lin28a/Lin28b in human MCF7 cells assessed as reduction in IMP1 expression at 10 uM after 24 hrs by Western blot analysis; assay type: cell-based
[23] = molecular target: T2, Protein lin-28 homolog A/B (Homo sapiens); test: Inhibition of Lin28a/Lin28b in human MCF7 cells assessed as reduction in Ras expression at 10 uM after 24 hrs by Western blot analysis; assay type: cell-based
[24] = molecular target: T2, Protein lin-28 homolog A/B (Homo sapiens); test: Inhibition of Lin28a/Lin28b in human paclitaxel-resistant JAR cells assessed as reduction in IMP1 expression at 10 uM measured after 24 hrs by Western blot analysis
[25] = molecular target: T2, Protein lin-28 homolog A/B (Homo sapiens); test: Inhibition of Lin28a/Lin28b in human paclitaxel-resistant JAR cells assessed as reduction in MDR1 expression at 10 uM measured after 24 hrs by Western blot analysis
[26] = tested on: JAR; test: Inhibition of sphere formation in human JAR cells at 10 uM after 24 hrs by WST assay; assay type: functional, cell-based
Summary of the method: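 JAR cells are pretreated with compound for 24 h, dissociated to single cells, and equal numbers of viable cells are cultured in sphere-forming media for 12 days. Sphere formation is quantified by WST assay. Three biological replicates, standard deviation, paired two-tailed t test.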

[27] = tested on: JAR; test: Cytotoxicity against human JAR cells after 24 hrs by WST assay; assay type: functional, cell-based
[28] = Cytotoxicity against mouse C8-D1A cells at 10 uM after 24 hrs by WST assay; assay type: cell-based

T2 sequence (Q6ZN17 whole entry, looked up, one chain of several): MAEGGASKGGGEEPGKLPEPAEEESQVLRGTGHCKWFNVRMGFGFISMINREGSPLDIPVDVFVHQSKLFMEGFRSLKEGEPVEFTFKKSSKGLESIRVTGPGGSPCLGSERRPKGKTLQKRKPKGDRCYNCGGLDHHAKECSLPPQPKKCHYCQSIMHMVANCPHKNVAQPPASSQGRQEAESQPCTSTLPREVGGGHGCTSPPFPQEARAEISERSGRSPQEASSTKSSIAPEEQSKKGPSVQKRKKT
Chain of Heterogeneous nuclear ribonucleoprotein A1 (Homo sapiens) (P09651 whole entry): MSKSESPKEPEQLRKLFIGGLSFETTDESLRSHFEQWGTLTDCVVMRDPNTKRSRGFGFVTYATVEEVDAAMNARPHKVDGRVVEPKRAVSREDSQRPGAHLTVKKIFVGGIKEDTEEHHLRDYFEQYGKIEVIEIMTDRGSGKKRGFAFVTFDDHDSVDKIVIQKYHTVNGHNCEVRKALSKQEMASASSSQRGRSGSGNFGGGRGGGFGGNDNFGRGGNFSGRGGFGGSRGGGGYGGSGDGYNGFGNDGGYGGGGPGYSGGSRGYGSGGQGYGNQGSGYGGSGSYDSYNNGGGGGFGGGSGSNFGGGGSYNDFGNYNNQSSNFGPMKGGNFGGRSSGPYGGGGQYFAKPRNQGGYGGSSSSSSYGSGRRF

Activity [1]: Active
Activity [2]: inactive
inhibition [3]: Dose-dependent effect
inhibition [4]: inactive
inhibition [5]: Dose-dependent effect
inhibition [6]: Dose-dependent effect
inhibition [7]: Dose-dependent effect
inhibition [8]: Dose-dependent effect
inhibition [12]: Active
inhibition [15]: Active
inhibition [16]: Active
inhibition [17]: Active
inhibition [18]: Active
inhibition [19]: Active
inhibition [20]: Active
inhibition [21]: Active
inhibition [22]: inactive
inhibition [23]: inactive
inhibition [24]: Active
inhibition [25]: Active
Structure (SMILES): NC(=O)c1c(Nc2ccc(Cl)cc2Cl)[nH]c2c(Cl)ccc(Cl)c2c1=O
Activity [9]: inactive
Activity [10]: inactive
Activity [11]: inactive
Activity [13]: inactive
Activity [14]: inactive
inhibition [26]: Active
Activity [27]: Active
Activity [28]: Toxic
